Laboratory results reported in ChEMBL document CHEMBL1138555, “N-acylated and N,N'-diacylated imidazolidine-2-thione derivatives and N,N'-diacylated tetrahydropyrimidine-2(1H)-thione analogues: synthesis and antiproliferative activity” (Eur J Med Chem, 2009).
Activity calls are given as the source filed them. No cut-off for these calls is given here.

Columns and labels:
[1] = test system: Human immunodeficiency virus 1; experiment: Antiviral activity against HIV1 in human MT4 cells assessed as prevention of virus-induced cytopathogenicity; assay type: functional, organism-based
Summary of the method: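 MT-4 cells, 1 × 10⁴ per well, with serial compound dilutions from a 100 mM DMSO stock. Infected with HIV-1 at 100 CCID50. Four-day incubation at 37 °C, then viable cells measured by MTT. Read-out is inhibition of virus-induced cytopathogenicity, assessed at non-cytotoxic concentrations.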

[2] = test system: NCI-H23; experiment: Growth inhibition of human NCI-H23 cells after 48 hrs by sulforhodamine B assay; assay type: functional; details: NCI-H23, 48 h
Summary of the method: (§1)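 NCI screen panel. Five 10-fold concentrations from 10^-4 to 10^-8 M. Exposure for the last 48 h of a 72 h incubation. Growth estimated by sulforhodamine B protein assay. GI50 is the concentration giving 50% growth inhibition. Where that level was not reached or was exceeded, the value is given as above or below the highest or lowest concentration tested.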

[3] = test system: UACC-62; experiment: Growth inhibition of human UACC62 cells after 48 hrs by sulforhodamine B assay; assay type: functional; details: UACC-62, 48 h
Summary of the method: (§2)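 NCI in vitro panel screen. Compounds tested at five 10-fold dilutions, 10^-4 to 10^-8 M. Cells in 96-well plates were exposed for the last 48 h of a 72 h incubation. Viability/growth was read by sulforhodamine B protein assay. GI50 is the concentration giving 50% growth inhibition. Values beyond the tested range are reported as greater or less than the maximum or minimum concentration.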

[4] = test system: NCI-H460; experiment: Growth inhibition of human NCI-H460 cells after 48 hrs by sulforhodamine B assay; assay type: functional; details: NCI-H460, 48 h; summary of the method: as §1
[5] = test system: M14; experiment: Growth inhibition of human M14 cells after 48 hrs by sulforhodamine B assay; assay type: functional; details: M14, 48 h; summary of the method: as §1
[6] = test system: Malme-3M; experiment: Growth inhibition of human MALME-3M cells after 48 hrs by sulforhodamine B assay; assay type: functional; summary of the method: as §1
[7] = test system: BT-549; experiment: Growth inhibition of human BT549 cells after 48 hrs by sulforhodamine B assay; assay type: functional; details: BT-549, 48 h; summary of the method: as §1
[8] = test system: HT-29; experiment: Growth inhibition of human HT-29 cells after 48 hrs by sulforhodamine B assay; assay type: functional; details: HT-29, 48 h; summary of the method: as §1
[9] = test system: SK-OV-3; experiment: Growth inhibition of human SKOV3 cells after 48 hrs by sulforhodamine B assay; assay type: functional; details: SK-OV-3, 48 h; summary of the method: as §1
[10] = test system: 786-0; experiment: Growth inhibition of human 786-0 cells after 48 hrs by sulforhodamine B assay; assay type: functional; details: 786-0, 48 h; summary of the method: as §1
[11] = test system: MCF7; experiment: Growth inhibition of human MCF7 cells after 48 hrs by sulforhodamine B assay; assay type: functional; details: MCF7, 48 h; summary of the method: as §1
[12] = test system: NCI-H322M; experiment: Growth inhibition of human NCI-H322M cells after 48 hrs by sulforhodamine B assay; assay type: functional; summary of the method: as §1
[13] = test system: EKVX; experiment: Growth inhibition of human EKVX cells after 48 hrs by sulforhodamine B assay; assay type: functional; summary of the method: as §1
[14] = Growth inhibition of human […] cells after 48 hrs by sulforhodamine B assay; assay type: functional; summary of the method: as §1
[15] = test system: HOP-92; experiment: Growth inhibition of human HOP92 cells after 48 hrs by sulforhodamine B assay; assay type: functional; details: HOP-92, 48 h; summary of the method: as §1
[16] = test system: SF-268; experiment: Growth inhibition of human SF268 cells after 48 hrs by sulforhodamine B assay; assay type: functional; details: SF-268, 48 h; summary of the method: as §1
[17] = test system: NCI-H522; experiment: Growth inhibition of human NCI-H522 cells after 48 hrs by sulforhodamine B assay; assay type: functional; details: NCI-H522, 48 h; summary of the method: as §1
[18] = test system: TK-10; experiment: Growth inhibition of human TK10 cells after 48 hrs by sulforhodamine B assay; assay type: functional; details: TK-10, 48 h; summary of the method: as §2
[19] = test system: MDA-MB-231; experiment: Growth inhibition of human MDA-MB-231 cells after 48 hrs by sulforhodamine B assay; assay type: functional; details: MDA-MB-231, 48 h; summary of the method: as §1
[20] = test system: IGROV-1; experiment: Growth inhibition of human IGROV1 cells after 48 hrs by sulforhodamine B assay; assay type: functional; details: IGROV-1, 48 h; summary of the method: as §1
[21] = test system: HL-60(TB); experiment: Growth inhibition of human HL-60(TB) cells after 48 hrs by sulforhodamine B assay; assay type: functional; details: HL-60, 48 h
Summary of the method: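 NCI 60-cell-line screen protocol: cells exposed to compound at five 10-fold dilutions from 10^-4 to 10^-8 M for the last 48 h of a 72 h incubation. Sulforhodamine B protein assay estimated viability/growth. GI50 (50% growth inhibition) derived; where not reached or exceeded, reported as greater or less than the highest or lowest concentration tested.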

[22] = test system: OVCAR-4; experiment: Growth inhibition of human OVCAR4 cells after 48 hrs by sulforhodamine B assay; assay type: functional; details: OVCAR-4, 48 h; summary of the method: as §1
[23] = test system: SK-MEL-2; experiment: Growth inhibition of human SK-MEL-2 cells after 48 hrs by sulforhodamine B assay; assay type: functional; details: SK-MEL-2, 48 h; summary of the method: as §1
[24] = test system: CAKI-1; experiment: Growth inhibition of human Caki1 cells after 48 hrs by sulforhodamine B assay; assay type: functional; details: CAKI-1, 48 h; summary of the method: as §1
[25] = test system: A549; experiment: Growth inhibition of human A549 cells after 48 hrs by sulforhodamine B assay; assay type: functional; details: A549, 48 h; summary of the method: as §1
[26] = test system: HCT-116; experiment: Growth inhibition of human HCT116 cells after 48 hrs by sulforhodamine B assay; assay type: functional; details: HCT-116, 48 h; summary of the method: as §1
[27] = test system: MDA-MB-435; experiment: Growth inhibition of human MDA-MB-435 cells after 48 hrs by sulforhodamine B assay; assay type: functional; details: MDA-MB-435, 48 h; summary of the method: as §1
[28] = test system: SW-620; experiment: Growth inhibition of human SW620 cells after 48 hrs by sulforhodamine B assay; assay type: functional; details: SW-620, 48 h; summary of the method: as §2
[29] = test system: SK-MEL-28; experiment: Growth inhibition of human SK-MEL-28 cells after 48 hrs by sulforhodamine B assay; assay type: functional; details: SK-MEL-28, 48 h; summary of the method: as §1
[30] = test system: SN12C; experiment: Growth inhibition of human SN12C cells after 48 hrs by sulforhodamine B assay; assay type: functional; summary of the method: as §2
[31] = test system: ACHN; experiment: Growth inhibition of human ACHN cells after 48 hrs by sulforhodamine B assay; assay type: functional; summary of the method: as §1
[32] = test system: T47D; experiment: Growth inhibition of human T47D cells after 48 hrs by sulforhodamine B assay; assay type: functional; summary of the method: as §2
[33] = test system: U-251; experiment: Growth inhibition of human U251 cells after 48 hrs by sulforhodamine B assay; assay type: functional; details: U-251, 48 h; summary of the method: as §2
[34] = test system: UO-31; experiment: Growth inhibition of human UO31 cells after 48 hrs by sulforhodamine B assay; assay type: functional; details: UO-31, 48 h; summary of the method: as §2
[35] = test system: RXF 393; experiment: Growth inhibition of human RXF393 cells after 48 hrs by sulforhodamine B assay; assay type: functional; details: RXF 393, 48 h; summary of the method: as §1
[36] = test system: DU-145; experiment: Growth inhibition of human DU145 cells after 48 hrs by sulforhodamine B assay; assay type: functional; details: DU-145, 48 h; summary of the method: as §1
[37] = test system: HCT-15; experiment: Growth inhibition of human HCT15 cells after 48 hrs by sulforhodamine B assay; assay type: functional; details: HCT-15, 48 h; summary of the method: as §1
[38] = test system: K562; experiment: Growth inhibition of human K562 cells after 48 hrs by sulforhodamine B assay; assay type: functional; details: K562, 48 h; summary of the method: as §1
[39] = test system: MOLT-4; experiment: Growth inhibition of human MOLT4 cells after 48 hrs by sulforhodamine B assay; assay type: functional; details: MOLT-4, 48 h; summary of the method: as §1
[40] = test system: SR; experiment: Growth inhibition of human SR cells after 48 hrs by sulforhodamine B assay; assay type: functional; summary of the method: as §2
[41] = test system: KM12; experiment: Growth inhibition of human KM12 cells after 48 hrs by sulforhodamine B assay; assay type: functional; details: KM12, 48 h; summary of the method: as §1
[42] = test system: OVCAR-3; experiment: Growth inhibition of human OVCAR-3 cells after 48 hrs by sulforhodamine B assay; assay type: functional; details: OVCAR-3, 48 h; summary of the method: as §1
[43] = test system: UACC-257; experiment: Growth inhibition of human UACC257 cells after 48 hrs by sulforhodamine B assay; assay type: functional; details: UACC-257, 48 h; summary of the method: as §2
[44] = test system: SK-MEL-5; experiment: Growth inhibition of human SK-MEL-5 cells after 48 hrs by sulforhodamine B assay; assay type: functional; details: SK-MEL-5, 48 h; summary of the method: as §1
[45] = test system: MT4; experiment: Antiproliferative activity against human MT4 cells assessed as reduction of growth by MTT assay; assay type: functional, cell-based
Summary of the method: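 MT-4 lymphoblastoid T cells (ATCC) in RPMI 1640 with 10% FCS, penicillin/streptomycin, checked for mycoplasma. 1 × 10⁴ mock-infected cells per well with serial dilutions from a 100 mM DMSO stock. Incubated 4 days at 37 °C, viable cells counted by MTT. IC50 versus untreated controls by linear regression. Mean of three separate experiments.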

[46] = test system: OVCAR-8; experiment: Growth inhibition of human OVCAR8 cells after 48 hrs by sulforhodamine B assay; assay type: functional; details: OVCAR-8, 48 h; summary of the method: as §1
[47] = test system: SF-295; experiment: Growth inhibition of human SF295 cells after 48 hrs by sulforhodamine B assay; assay type: functional; details: SF-295, 48 h; summary of the method: as §1
[48] = test system: PC-3; experiment: Growth inhibition of human PC3 cells after 48 hrs by sulforhodamine B assay; assay type: functional; details: PC-3, 48 h; summary of the method: as §1

In the case of `N#CC(C#N)=CN1CCNC1=S`, the Activity [1] is reported as “inactive”.
With `N#C/C(=C\N1CCNC1=S)C(N)=O` the Activity [1] was “inactive”.
Work on `N#CC(C#N)=CN1CCN(C(=O)c2ccccc2)C1=S` yielded a GI50 [2] of 26.1 µM, a GI50 [3] of 50.4 µM and a GI50 [4] of 20 µM. It also gave a GI50 [5] of 37.3 µM, a GI50 [6] of 10.2 µM and a GI50 [7] of 22.8 µM. The GI50 [8] was 42 µM, the GI50 [9] was 66.7 µM and the GI50 [10] was 38.9 µM. The GI50 [11] was 16.7 µM, the GI50 [12] was 33.4 µM and the GI50 [13] was 3.5 µM. The GI50 [14] was 35.3 µM, the GI50 [15] was 56.8 µM and the GI50 [16] was 21.3 µM. The GI50 [17] was 15.9 µM, the GI50 [18] was 23.3 µM and the GI50 [19] was 36.1 µM. The GI50 [20] was 28.2 µM, the GI50 [21] was 33.5 µM and the GI50 [22] was 59.3 µM. It also gave a GI50 [23] of 18.4 µM, a GI50 [24] of 28.7 µM and a GI50 [25] of 37.1 µM. It also gave a GI50 [26] of 34 µM, a GI50 [27] of 38.8 µM and a GI50 [28] of 33.7 µM. It also gave a GI50 [29] of 45.5 µM, a GI50 [30] of 24.6 µM and a GI50 [31] of 18.8 µM. It also gave a GI50 [32] of 89.2 µM, a GI50 [33] of 38.2 µM and a GI50 [34] of 20.4 µM. For the same compound, the GI50 [35] was 22.7 µM, the GI50 [36] was 24.4 µM and the GI50 [37] was 36.4 µM. The GI50 [38] was 79.5 µM, the GI50 [39] was 39.2 µM and the GI50 [40] was 18.8 µM. For the same compound, the GI50 [41] was 32.3 µM, the GI50 [42] was 36.4 µM and the GI50 [43] was 25.3 µM. It also gave a GI50 [44] of 23.3 µM, an IC50 [45] of 11 µM and a GI50 [46] of 77 µM. It also gave a GI50 [47] of 46.2 µM and a GI50 [48] of 60 µM.
For `CCOC(=O)/C(=C/N1CCNC1=S)C(=O)c1ccccc1`, the Activity [1] was “inactive”.
In the case of `O=C(C(=CN1CCNC1=S)C(=O)c1ccccc1)c1ccccc1`, the Activity [1] is reported as “inactive”.
In the case of `COC(=O)/C(=C\N1CCNC1=S)C(C)=O`, the Activity [1] is reported as “inactive”.
In the case of `N#C/C(=C\N1CCNC1=S)C(=O)c1ccccc1`, the Activity [1] is reported as “inactive”.
